Test system in the first assay: not listed separately
As to the kind of experiment: Antiproliferative activity against human A2780/DX3 cells at 0.84 uM after 3 days by MTT assay. Conditions: A2780/DX3, 72 h. Format: functional. A general note: Formazan colour is commonly taken as a measure of viable cells.
The term inhibition denotes the share of the control response that was lost under treatment. In turn, `CC1=CSC(O)(c2cccc(Cl)c2)c2noc(=O)n21` (stereo not drawn) showed an inhibition at 0.84 µM of 0%.

Another assay relates to A2780 ADR. As to the kind of experiment: Reversal of P-gp 170-mediated multidrug resistance in human A2780/DX3 cells assessed as reduction in doxorubicin IC50 at IC0 pretreated for 6 hrs before doxorubicin administration measured after 3 days by MTT assay.
Details: not given
Format: cell-based. The arrangement: scale not given: the % may be the effect or the level left. The essentials:
(§1)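 A2780/DX3 cells went into medium holding the modulator at its MTT-derived 0% or 5% growth-inhibition concentration. Doxorubicin (30–0.048 μM serial dilutions, modulator kept constant) was added 6 h later. MTT (2 mg/mL) was added after 3 days for 4 h at 37 °C, formazan dissolved in DMSO, A540 read. IC50 came from dose–response curves, repeated 4–6 times. % reduction is versus doxorubicin alone in the same experiment. Kruskal–Wallis/Mann–Whitney tests.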
As to `COC1(c2ccc(Br)cc2)SC=C(C)n2c1noc2=O` (stereo not drawn), the Activity was -9%.
Still for that read-out and setting: under `CC1=CSC(O)(c2ccc(C)cc2)c2noc(=O)n21` (stereo not drawn) stands 4%.
The same measure, in the same setting: under `CC1=CSC(O)(c2ccc([N+](=O)[O-])cc2)c2noc(=O)n21` (stereo not drawn) stands 26%; under `COc1ccc(C2(O)SC=C(C)n3c2noc3=O)cc1` (stereo not drawn), 10%.
`CC1=CSC(O)(c2cccc(Cl)c2)c2noc(=O)n21` (stereo not drawn): the Activity amounted to 7%.
Take `CCCCOC1(c2ccc(Cl)cc2)SC=C(C)n2c1noc2=O` (stereo not drawn): the Activity was -21%.
On the same count and under the same terms, as for `CC1=CSC(O)(c2ccccc2)c2noc(=O)n21` (stereo not drawn), the figure is -16%.

Test system in the next assay: not listed separately
As to the kind of experiment: Antiproliferative activity against human A2780/DX3 cells at 2.25 uM after 3 days by MTT assay. Format: functional. Conditions: A2780/DX3, 72 h.
The molecule `COc1ccc(C2(O)SC=C(C)n3c2noc3=O)cc1` (stereo not drawn) displayed an inhibition at 2.25 µM of 0%.

Test system in a further assay: not listed separately
As to the kind of experiment: Antiproliferative activity against human A2780/DX3 cells at 6.2 uM after 3 days by MTT assay. Format: functional. The note with it: A2780/DX3, 72 h.
Regarding `CC1=CSC(O)(c2ccccc2)c2noc(=O)n21` (stereo not drawn), the inhibition at 6.2 µM turned out to be 0%.

Another assay has as its system A2780. As to the kind of experiment: Antiproliferative activity against human A2780 cells at 6.1 uM after 3 days by MTT assay. Format: functional. Conditions: A2780, 72 h.
In turn, `CC1=CSC(O)(c2ccc(C)cc2)c2noc(=O)n21` (stereo not drawn) registered an inhibition at 6.1 µM of 0%.

The subject of a further assay is A2780. As to the kind of experiment: Antiproliferative activity against human A2780 cells at 15.4 uM after 3 days by MTT assay. Format: functional. Conditions: A2780, 72 h.
As for `COc1ccc(C2(O)SC=C(C)n3c2noc3=O)cc1` (stereo not drawn), 15.4 µM produced 0% inhibition.

The subject of another assay is A2780. In words: Antiproliferative activity against human A2780 cells after 3 days by MTT assay. Format: functional, cell-based.
Details: not given
The essentials:
(§2)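 Cells plated 6–8 h in 96-well plates. Compound alone, in duplicate at ≥5 concentrations (3-fold serial dilutions, top 100 μM), with final DMSO […] after predilution in FCS. After 3 days, MTT 4 h at 37 °C, formazan dissolved in DMSO, A540. IC50 taken from single dose–response curves; 3–4 experiments. A2780/DX3 kept doxorubicin-free 2–3 days beforehand.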
For `COC1(c2ccc(Br)cc2)SC=C(C)n2c1noc2=O` (stereo not drawn), the IC5 was 21.6 µM.
Still for that read-out and setting: under `CC1=CSC(O)(c2ccc(C)cc2)c2noc(=O)n21` (stereo not drawn) stands 28.8 µM; under `CC1=CSC(O)(c2ccc([N+](=O)[O-])cc2)c2noc(=O)n21` (stereo not drawn), 7.7 µM.
`COc1ccc(C2(O)SC=C(C)n3c2noc3=O)cc1` (stereo not drawn) displayed an IC5 of 40.1 µM.
The molecule `CC1=CSC(O)(c2cccc(Cl)c2)c2noc(=O)n21` (stereo not drawn) came in with an IC5 of 24.3 µM.
As to `CCCCOC1(c2ccc(Cl)cc2)SC=C(C)n2c1noc2=O` (stereo not drawn), the IC5 was 19.7 µM.
On the same count and under the same terms, under `CC1=CSC(O)(c2ccccc2)c2noc(=O)n21` (stereo not drawn) stands 100 µM.

The assay is the same for the next values; noted with them: Homo sapiens, A2780, 72 h.
What is called IC50 is the concentration that inhibits the measured activity by half. Consider `COC1(c2ccc(Br)cc2)SC=C(C)n2c1noc2=O` (stereo not drawn), for which it took 148 µM to reach half-maximal inhibition (IC50).
With `CC1=CSC(O)(c2ccc(C)cc2)c2noc(=O)n21` (stereo not drawn), the IC50 was > 100 µM.
The same measure, in the same setting: as for `CC1=CSC(O)(c2ccc([N+](=O)[O-])cc2)c2noc(=O)n21` (stereo not drawn), the figure is > 100 µM; as for `COc1ccc(C2(O)SC=C(C)n3c2noc3=O)cc1` (stereo not drawn), > 100 µM; as for `CC1=CSC(O)(c2cccc(Cl)c2)c2noc(=O)n21` (stereo not drawn), > 100 µM.
As for `CCCCOC1(c2ccc(Cl)cc2)SC=C(C)n2c1noc2=O` (stereo not drawn), the IC50 amounted to 89 µM.
As to `CC1=CSC(O)(c2ccccc2)c2noc(=O)n21` (stereo not drawn), the IC50 was > 100 µM.

Test system in a further assay: not listed separately
In words: Antiproliferative activity against human A2780/DX3 cells at 4.2 uM after 3 days by MTT assay. Format: functional. Conditions: A2780/DX3, 72 h.
Take `COC1(c2ccc(Br)cc2)SC=C(C)n2c1noc2=O` (stereo not drawn): at 4.2 µM the inhibition was 0%.

A further assay concerns A2780 ADR. As to the kind of experiment: Reversal of P-gp 170-mediated multidrug resistance in human A2780/DX3 cells assessed as increase in intracellular doxorubicin accumulation at 5 times IC5 pretreated for 2 hrs before doxorubicin administration measured after 2 hrs by flow cytometry. Format: cell-based.
Details: not given
Put shortly: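 A2780/DX3 cells (kept in 0.1 μM doxorubicin, drug withdrawn 2–3 days before use) seeded in flasks, grown 24 h to 75–85% confluence. Modulator given at five times the 5%-growth-inhibition concentration for 2 h, then 10 μM doxorubicin for 2 h more. Cells trypsinized, fixed in 3.7% paraformaldehyde/2% sucrose in PBS. Flow cytometry, 488 nm excitation, 575 nm bandpass. Read-out is MFI, with % increase taken from the MFI ratio to doxorubicin alone.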
(Flow cytometry measures light scatter and fluorescence of single cells or particles in a stream.)
As to `COC1(c2ccc(Br)cc2)SC=C(C)n2c1noc2=O` (stereo not drawn), the Activity is < 48%.
In the case of `CC1=CSC(O)(c2ccc(C)cc2)c2noc(=O)n21` (stereo not drawn), the Activity was < 48%.
The same measure, in the same setting: under `CC1=CSC(O)(c2ccc([N+](=O)[O-])cc2)c2noc(=O)n21` (stereo not drawn) stands < 48%.
Regarding `COc1ccc(C2(O)SC=C(C)n3c2noc3=O)cc1` (stereo not drawn), the Activity was < 48%.
On the same count and under the same terms, as for `CC1=CSC(O)(c2cccc(Cl)c2)c2noc(=O)n21` (stereo not drawn), the figure is < 48%.
For `CCCCOC1(c2ccc(Cl)cc2)SC=C(C)n2c1noc2=O` (stereo not drawn), the Activity is < 48%.
For the molecule `CC1=CSC(O)(c2ccccc2)c2noc(=O)n21` (stereo not drawn), the Activity is < 48%.

Test system in the next assay: not listed separately
In words: Antiproliferative activity against human A2780/DX3 cells at 0.5 uM after 3 days by MTT assay. Format: functional. Conditions: A2780/DX3, 72 h.
As for `CC1=CSC(O)(c2ccc(C)cc2)c2noc(=O)n21` (stereo not drawn), at 0.5 µM the inhibition was 0%.

The next assay concerns A2780 ADR. In words: Reversal of P-gp 170-mediated multidrug resistance in human A2780/DX3 cells assessed as reduction in doxorubicin IC50 at IC5 pretreated for 6 hrs before doxorubicin administration measured after 3 days by MTT assay. Format: cell-based. Further details: scale not given: the % may be the effect or the level left.
Details: not given
Put shortly:
as §1
`COC1(c2ccc(Br)cc2)SC=C(C)n2c1noc2=O` (stereo not drawn): the Activity is -9%.
Still for that read-out and setting: as for `CC1=CSC(O)(c2ccc(C)cc2)c2noc(=O)n21` (stereo not drawn), the figure is -1%.
In the case of `CC1=CSC(O)(c2ccc([N+](=O)[O-])cc2)c2noc(=O)n21` (stereo not drawn), the Activity was -10%.
Consider `COc1ccc(C2(O)SC=C(C)n3c2noc3=O)cc1` (stereo not drawn), for which the Activity was 12%.
On to `CC1=CSC(O)(c2cccc(Cl)c2)c2noc(=O)n21` (stereo not drawn), for which the Activity amounted to 7%.
As for `CCCCOC1(c2ccc(Cl)cc2)SC=C(C)n2c1noc2=O` (stereo not drawn), the Activity was -16%.
Still for that read-out and setting: as for `CC1=CSC(O)(c2ccccc2)c2noc(=O)n21` (stereo not drawn), the figure is -2%.

Test system in another assay: not listed separately
As to the kind of experiment: Antiproliferative activity against human A2780/DX3 cells at 1.0 uM after 3 days by MTT assay. Conditions: A2780/DX3, 72 h. Format: functional.
As for `CCCCOC1(c2ccc(Cl)cc2)SC=C(C)n2c1noc2=O` (stereo not drawn), at 1 µM the inhibition was 0%.

For the next assay, the system named is A2780. In words: Antiproliferative activity against human A2780 cells at 2.1 uM after 3 days by MTT assay. Format: functional. Conditions: A2780, 72 h.
Turning to `CC1=CSC(O)(c2ccc([N+](=O)[O-])cc2)c2noc(=O)n21` (stereo not drawn), the inhibition at 2.1 µM came to 0%.

Another assay concerns A2780. In words: Antiproliferative activity against human A2780 cells at 9.4 uM after 3 days by MTT assay. Format: functional. Conditions: A2780, 72 h.
`COC1(c2ccc(Br)cc2)SC=C(C)n2c1noc2=O` (stereo not drawn) registered an inhibition at 9.4 µM of 0%.

The next assay concerns A2780. In words: Antiproliferative activity against human A2780 cells at 12.2 uM after 3 days by MTT assay. Format: functional. The note with it: A2780, 72 h.
`CCCCOC1(c2ccc(Cl)cc2)SC=C(C)n2c1noc2=O` (stereo not drawn) returned an inhibition at 12.2 µM of 0%.

Test system in another assay: not listed separately
In words: Antiproliferative activity against human A2780/DX3 cells after 3 days by MTT assay. Format: functional, cell-based.
Details: not given
The essentials: as §2
Regarding `COC1(c2ccc(Br)cc2)SC=C(C)n2c1noc2=O` (stereo not drawn), the IC5 came out at 8.9 µM.
The same measure, in the same setting: as for `CC1=CSC(O)(c2ccc(C)cc2)c2noc(=O)n21` (stereo not drawn), the figure is 31.1 µM; as for `CC1=CSC(O)(c2ccc([N+](=O)[O-])cc2)c2noc(=O)n21` (stereo not drawn), 2.9 µM; as for `COc1ccc(C2(O)SC=C(C)n3c2noc3=O)cc1` (stereo not drawn), 26.7 µM.
Same read-out and setting: under `CC1=CSC(O)(c2cccc(Cl)c2)c2noc(=O)n21` (stereo not drawn) stands 3.89 µM; under `CCCCOC1(c2ccc(Cl)cc2)SC=C(C)n2c1noc2=O` (stereo not drawn), 2.2 µM.
In turn, `CC1=CSC(O)(c2ccccc2)c2noc(=O)n21` (stereo not drawn) returned an IC5 of 49.4 µM.

The assay is the same for the next values; noted with them: Homo sapiens, A2780/DX3, 72 h.
Take `COC1(c2ccc(Br)cc2)SC=C(C)n2c1noc2=O` (stereo not drawn): the IC50 is > 100 µM.
Still for that read-out and setting: under `CC1=CSC(O)(c2ccc(C)cc2)c2noc(=O)n21` (stereo not drawn) stands > 100 µM; under `CC1=CSC(O)(c2ccc([N+](=O)[O-])cc2)c2noc(=O)n21` (stereo not drawn), > 100 µM.
Regarding `COc1ccc(C2(O)SC=C(C)n3c2noc3=O)cc1` (stereo not drawn), the IC50 is > 100 µM.
For the molecule `CC1=CSC(O)(c2cccc(Cl)c2)c2noc(=O)n21` (stereo not drawn), the IC50 was > 100 µM.
In the case of `CCCCOC1(c2ccc(Cl)cc2)SC=C(C)n2c1noc2=O` (stereo not drawn), half-maximal inhibition (IC50) was put at 49 µM.
Turning to `CC1=CSC(O)(c2ccccc2)c2noc(=O)n21` (stereo not drawn), the IC50 was > 100 µM.

For the next assay, the system named is A2780. As to the kind of experiment: Antiproliferative activity against human A2780 cells at 10 uM after 3 days by MTT assay. Format: functional. The note with it: A2780, 72 h.
With `CC1=CSC(O)(c2ccccc2)c2noc(=O)n21` (stereo not drawn), 10 µM produced 0% inhibition.

Test system in a further assay: not listed separately
In words: Antiproliferative activity against human A2780/DX3 cells at 1.5 uM after 3 days by MTT assay. Format: functional. The note with it: A2780/DX3, 72 h.
Turning to `CC1=CSC(O)(c2ccc([N+](=O)[O-])cc2)c2noc(=O)n21` (stereo not drawn), at 1.5 µM the inhibition was 0%.

The next assay concerns A2780. In words: Antiproliferative activity against human A2780 cells at 1.97 uM after 3 days by MTT assay. Conditions: A2780, 72 h. Format: functional.
The molecule `CC1=CSC(O)(c2cccc(Cl)c2)c2noc(=O)n21` (stereo not drawn) returned an inhibition at 1.97 µM of 0%.

For the origin of these results see ChEMBL document CHEMBL1139365, “Inhibition of MDR1 activity in vitro by a novel class of diltiazem analogues: toward new candidates” (J Med Chem, 2009).
